Activity calls are given as the source filed them. The calls are words filed in the database; no cut-off is given here.
Key:
Bacillus subtilis [1] = test: Antibacterial activity against Bacillus subtilis at 50 ug/ml after 24 hrs by agar well diffusion method; assay type: functional; settings: for zone of inhibition at 50 µg/mL: read-out: DIZ
Outline: (§1)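 Agar well diffusion. Nutrient plates swabbed with 24 h broth culture of the bacterium; 6 mm wells bored and loaded with DMSO solutions of compound (wells at 50 and 100 per well). Chloramphenicol positive control, DMSO negative control. Plates held 37 °C, 24 h; inhibition zone diameter (mm) measured, mean of duplicates.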

Staphylococcus aureus [2] = test: Antibacterial activity against Staphylococcus aureus at 50 ug/ml after 24 hrs by agar well diffusion method; assay type: functional; settings: for zone of inhibition at 50 µg/mL: read-out: DIZ; outline: as §1
Penicillium chrysogenum [3] = test: Antifungal activity against Penicillium chrysogenum at 100 ug/ml after 48 hrs by agar well diffusion method; assay type: functional; settings: for zone of inhibition at 100 µg/mL: read-out: DIZ
Outline: (§2)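 Fungal agar well diffusion. Plates swabbed with fungal culture, 6 mm wells filled with DMSO solutions of compound (50 and 100 per well). Ketoconazole positive and DMSO negative controls. Plates incubated 28 °C for 48 h; zone of inhibition diameter (mm) read, average of duplicates.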

Aspergillus niger [4] = test: Antifungal activity against Aspergillus niger at 100 ug/ml after 48 hrs by agar well diffusion method; assay type: functional; settings: for zone of inhibition at 100 µg/mL: read-out: DIZ; outline: as §2
Penicillium chrysogenum [5] = test: Antifungal activity against Penicillium chrysogenum at 50 ug/ml after 48 hrs by agar well diffusion method; assay type: functional; settings: for zone of inhibition at 50 µg/mL: read-out: DIZ; outline: as §2
Pseudomonas aeruginosa [6] = test: Antibacterial activity against Pseudomonas aeruginosa at 100 ug/ml after 24 hrs by agar well diffusion method; assay type: functional; settings: for zone of inhibition at 100 µg/mL: read-out: DIZ; outline: as §1
Klebsiella pneumoniae [7] = test: Antibacterial activity against Klebsiella pneumoniae at 50 ug/ml after 24 hrs by agar well diffusion method; assay type: functional; settings: for zone of inhibition at 50 µg/mL: read-out: DIZ; outline: as §1
Staphylococcus aureus [8] = test: Antibacterial activity against Staphylococcus aureus at 100 ug/ml after 24 hrs by agar well diffusion method; assay type: functional; settings: for zone of inhibition at 100 µg/mL: read-out: DIZ; outline: as §1
A549 = test: Cytotoxicity against human A549 cells up to 0.2 mM after 72 hrs by MTT assay
Klebsiella pneumoniae [9] = test: Antibacterial activity against Klebsiella pneumoniae at 100 ug/ml after 24 hrs by agar well diffusion method; assay type: functional; settings: for zone of inhibition at 100 µg/mL: read-out: DIZ; outline: as §1
Aspergillus niger [10] = test: Antifungal activity against Aspergillus niger at 50 ug/ml after 48 hrs by agar well diffusion method; assay type: functional; settings: for zone of inhibition at 50 µg/mL: read-out: DIZ; outline: as §2
Bacillus subtilis [11] = test: Antibacterial activity against Bacillus subtilis at 100 ug/ml after 24 hrs by agar well diffusion method; assay type: functional; settings: for zone of inhibition at 100 µg/mL: read-out: DIZ; outline: as §1
Pseudomonas aeruginosa [12] = test: Antibacterial activity against Pseudomonas aeruginosa at 50 ug/ml after 24 hrs by agar well diffusion method; assay type: functional; settings: for zone of inhibition at 50 µg/mL: read-out: DIZ; outline: as §1

| SMILES | Activity (A549) | zone of inhibition at 50 µg/mL (Bacillus subtilis [1]) | zone of inhibition at 50 µg/mL (Staphylococcus aureus [2]) | zone of inhibition at 100 µg/mL (Penicillium chrysogenum [3]) | zone of inhibition at 100 µg/mL (Aspergillus niger [4]) | zone of inhibition at 50 µg/mL (Penicillium chrysogenum [5]) | zone of inhibition at 100 µg/mL (Pseudomonas aeruginosa [6]) | zone of inhibition at 50 µg/mL (Klebsiella pneumoniae [7]) | zone of inhibition at 100 µg/mL (Staphylococcus aureus [8]) | zone of inhibition at 100 µg/mL (Klebsiella pneumoniae [9]) | zone of inhibition at 50 µg/mL (Aspergillus niger [10]) | zone of inhibition at 100 µg/mL (Bacillus subtilis [11]) | zone of inhibition at 50 µg/mL (Pseudomonas aeruginosa [12]) | also measured |
| --- | --- | --- | --- | --- | --- | --- | --- | --- | --- | --- | --- | --- | --- | --- |
| Cc1ccc(NS(=O)(=O)Cc2nnc(CS(=O)(=O)c3c[nH]cc3S(=O)(=O)c3ccc(C)cc3)o2)cc1 | inactive | – | – | – | – | – | – | – | – | – | – | – | – | diameter of the inhibition zone (DIZ) (Bacillus subtilis [1]): inactive; diameter of the inhibition zone (DIZ) (Staphylococcus aureus [2]): inactive; diameter of the inhibition zone (DIZ) (Penicillium chrysogenum [3]): inactive; diameter of the inhibition zone (DIZ) (Aspergillus niger [4]): inactive; diameter of the inhibition zone (DIZ) (Penicillium chrysogenum [5]): inactive; diameter of the inhibition zone (DIZ) (Pseudomonas aeruginosa [6]): inactive; diameter of the inhibition zone (DIZ) (Klebsiella pneumoniae [7]): inactive; diameter of the inhibition zone (DIZ) (Staphylococcus aureus [8]): inactive; diameter of the inhibition zone (DIZ) (Klebsiella pneumoniae [9]): inactive; diameter of the inhibition zone (DIZ) (Aspergillus niger [10]): inactive; diameter of the inhibition zone (DIZ) (Bacillus subtilis [11]): inactive; diameter of the inhibition zone (DIZ) (Pseudomonas aeruginosa [12]): inactive |
| Nn1c(CS(=O)(=O)Nc2ccccc2)nnc1CS(=O)(=O)c1c[nH]cc1S(=O)(=O)c1ccccc1 | inactive | 20 mm | 17 mm | 22 mm | 20 mm | 19 mm | 16 mm | 22 mm | 19 mm | 24 mm | 18 mm | 22 mm | 15 mm | – |
| Nn1c(CS(=O)(=O)/C=C/S(=O)(=O)c2ccccc2)nnc1CS(=O)(=O)Nc1ccccc1 | inactive | 24 mm | 21 mm | 26 mm | 24 mm | 23 mm | 18 mm | 26 mm | 23 mm | 28 mm | 21 mm | 26 mm | 17 mm | – |
| O=S(=O)(/C=C/S(=O)(=O)c1ccc(Cl)cc1)Cc1nnc(CS(=O)(=O)Nc2ccc(Cl)cc2)s1 | inactive | 27 mm | 29 mm | 35 mm | 33 mm | 32 mm | 27 mm | 33 mm | 32 mm | 35 mm | 31 mm | 29 mm | 25 mm | – |
| Cc1ccc(NS(=O)(=O)Cc2nnc(CS(=O)(=O)c3c[nH]cc3S(=O)(=O)c3ccc(C)cc3)s2)cc1 | inactive | 17 mm | 14 mm | 19 mm | 17 mm | 16 mm | 14 mm | 19 mm | 16 mm | 21 mm | 14 mm | 19 mm | 13 mm | – |
| O=S(=O)(Cc1nnc(CS(=O)(=O)c2c[nH]cc2S(=O)(=O)c2ccc(Cl)cc2)o1)Nc1ccc(Cl)cc1 | inactive | 17 mm | 18 mm | 26 mm | 24 mm | 22 mm | 20 mm | 23 mm | 20 mm | 25 mm | 21 mm | 21 mm | 18 mm | – |
| Nn1c(CS(=O)(=O)Nc2ccccc2)nnc1CS(=O)(=O)C1CNN=C1S(=O)(=O)c1ccccc1 (stereo not given) | inactive | 15 mm | 13 mm | 17 mm | 15 mm | 14 mm | 14 mm | 17 mm | 15 mm | 19 mm | 13 mm | 17 mm | 12 mm | – |
| Cc1ccc(NS(=O)(=O)Cc2nnc(CS(=O)(=O)c3c[nH]nc3S(=O)(=O)c3ccc(C)cc3)n2N)cc1 | inactive | 18 mm | 16 mm | 18 mm | 19 mm | 14 mm | 14 mm | 20 mm | 17 mm | 22 mm | 16 mm | 20 mm | 12 mm | – |
| O=S(=O)(Cc1nnc(CS(=O)(=O)C2CNN=C2S(=O)(=O)c2ccccc2)s1)Nc1ccccc1 (stereo not given) | inactive | 14 mm | 12 mm | – | – | – | – | – | 14 mm | – | – | 16 mm | – | diameter of the inhibition zone (DIZ) (Penicillium chrysogenum [3]): inactive; diameter of the inhibition zone (DIZ) (Aspergillus niger [4]): inactive; diameter of the inhibition zone (DIZ) (Penicillium chrysogenum [5]): inactive; diameter of the inhibition zone (DIZ) (Pseudomonas aeruginosa [6]): inactive; diameter of the inhibition zone (DIZ) (Klebsiella pneumoniae [7]): inactive; diameter of the inhibition zone (DIZ) (Klebsiella pneumoniae [9]): inactive; diameter of the inhibition zone (DIZ) (Aspergillus niger [10]): inactive; diameter of the inhibition zone (DIZ) (Pseudomonas aeruginosa [12]): inactive |
| Cc1ccc(NS(=O)(=O)Cc2nnc(CS(=O)(=O)/C=C/S(=O)(=O)c3ccc(C)cc3)s2)cc1 | inactive | 21 mm | 18 mm | 23 mm | 21 mm | 20 mm | 16 mm | 23 mm | 20 mm | 25 mm | 18 mm | 23 mm | 14 mm | – |
| Cc1ccc(NS(=O)(=O)Cc2nnc(CS(=O)(=O)c3c[nH]nc3S(=O)(=O)c3ccc(C)cc3)s2)cc1 | inactive | 10 mm | 12 mm | 13 mm | 13 mm | 11 mm | 11 mm | 13 mm | 14 mm | 15 mm | 10 mm | 13 mm | 8 mm | – |
| O=S(=O)(/C=C/S(=O)(=O)c1ccccc1)Cc1nnc(CS(=O)(=O)Nc2ccccc2)s1 | inactive | 22 mm | 19 mm | 24 mm | 22 mm | 21 mm | 17 mm | 24 mm | 21 mm | 26 mm | 19 mm | 24 mm | 16 mm | – |
| O=S(=O)(Cc1nnc(CS(=O)(=O)c2c[nH]cc2S(=O)(=O)c2ccccc2)o1)Nc1ccccc1 | inactive | 13 mm | 12 mm | – | – | – | – | – | 14 mm | – | – | 15 mm | – | diameter of the inhibition zone (DIZ) (Penicillium chrysogenum [3]): inactive; diameter of the inhibition zone (DIZ) (Aspergillus niger [4]): inactive; diameter of the inhibition zone (DIZ) (Penicillium chrysogenum [5]): inactive; diameter of the inhibition zone (DIZ) (Pseudomonas aeruginosa [6]): inactive; diameter of the inhibition zone (DIZ) (Klebsiella pneumoniae [7]): inactive; diameter of the inhibition zone (DIZ) (Klebsiella pneumoniae [9]): inactive; diameter of the inhibition zone (DIZ) (Aspergillus niger [10]): inactive; diameter of the inhibition zone (DIZ) (Pseudomonas aeruginosa [12]): inactive |
| O=S(=O)(Cc1nnc(CS(=O)(=O)C2CNN=C2S(=O)(=O)c2ccc(Cl)cc2)s1)Nc1ccc(Cl)cc1 (stereo not given) | inactive | 25 mm | 24 mm | 31 mm | 29 mm | 28 mm | 23 mm | 25 mm | 27 mm | 28 mm | 28 mm | 26 mm | 22 mm | – |
| Cc1ccc(NS(=O)(=O)Cc2nnc(CS(=O)(=O)c3c[nH]cc3S(=O)(=O)c3ccc(C)cc3)n2N)cc1 | inactive | 19 mm | 16 mm | 21 mm | 19 mm | 18 mm | 15 mm | 21 mm | 18 mm | 23 mm | 18 mm | 21 mm | 13 mm | – |
